Five molecules from article PMC10076185 (Experimental eye research, 2023) can be followed below.

Common to all, as to test: SPR, protein immobilised by amine coupling, OneStep injection
Holding throughout (type): binding

One assay addresses GSTP1 (Homo sapiens, UniProt P09211). A digest of the protocol: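 Human GSTP1 was expressed in E. coli and purified in-house, then amine-coupled to a carboxyl chip with an unmodified reference surface. Test compound in 100% DMSO was diluted to 1–100 µM in running buffer (10 mM PBS, 0.1% polyvinylpyrrolidone, 5% DMSO, pH 7.4) and injected as a Taylor-dispersion gradient, three times per concentration, at 25 °C. Sensorgrams were double-referenced with buffer blanks, and equilibrium binding constants were fitted.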

A further assay has as its target Human IRBP (Homo sapiens, UniProt P10745).
A further assay deals with Apo-AI (Homo sapiens, UniProt P02647).
A further assay has as its target Apo-M (Homo sapiens, UniProt O95445). A digest of the protocol:
(§1)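 Recombinant human proteins from commercial sources were amine-coupled to a carboxyl sensor chip beside an unmodified reference surface. Test compound in 100% DMSO was diluted to 1–100 µM in running buffer (10 mM PBS, 0.1% polyvinylpyrrolidone, 5% DMSO, pH 7.4) and given as a Taylor-dispersion gradient, three injections each, at 25 °C and 10 Hz. Sensorgrams were zeroed and double-referenced against buffer blanks, and equilibrium constants were fitted.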

The next assay addresses Apo-D (Homo sapiens, UniProt P05090). A digest of the protocol: as §1
In a further assay the target is Apo-AII (Homo sapiens, UniProt P02652). A digest of the protocol: as §1
In another assay the target is Apo-E (Homo sapiens, UniProt P02649). In outline: as §1
Apo-E, sequence (P02649 19-317): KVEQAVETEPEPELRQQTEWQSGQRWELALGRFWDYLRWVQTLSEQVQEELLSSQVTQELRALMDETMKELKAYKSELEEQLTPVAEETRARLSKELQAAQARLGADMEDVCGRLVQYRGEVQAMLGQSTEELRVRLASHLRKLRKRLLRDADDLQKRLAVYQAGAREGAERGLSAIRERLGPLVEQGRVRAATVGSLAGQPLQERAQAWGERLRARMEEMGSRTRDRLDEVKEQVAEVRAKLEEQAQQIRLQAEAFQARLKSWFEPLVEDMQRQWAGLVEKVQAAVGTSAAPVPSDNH

Apo-AII, sequence (P02652 24-100): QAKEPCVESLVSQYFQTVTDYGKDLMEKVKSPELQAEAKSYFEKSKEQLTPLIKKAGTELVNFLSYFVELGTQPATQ
Apo-M, sequence (O95445 whole entry): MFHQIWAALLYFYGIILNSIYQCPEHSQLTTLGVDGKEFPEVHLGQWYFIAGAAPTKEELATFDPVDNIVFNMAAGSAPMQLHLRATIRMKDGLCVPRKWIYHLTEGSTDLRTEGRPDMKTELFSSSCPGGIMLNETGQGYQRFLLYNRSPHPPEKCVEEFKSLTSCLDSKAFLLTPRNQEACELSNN
GSTP1, sequence (P09211 2-210): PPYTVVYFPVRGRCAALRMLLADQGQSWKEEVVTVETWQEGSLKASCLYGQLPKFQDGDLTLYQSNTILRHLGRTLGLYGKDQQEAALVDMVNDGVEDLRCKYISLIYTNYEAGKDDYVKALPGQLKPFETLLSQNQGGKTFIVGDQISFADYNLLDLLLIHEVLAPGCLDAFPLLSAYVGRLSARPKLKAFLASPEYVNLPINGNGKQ
Apo-D, sequence (P05090 21-189): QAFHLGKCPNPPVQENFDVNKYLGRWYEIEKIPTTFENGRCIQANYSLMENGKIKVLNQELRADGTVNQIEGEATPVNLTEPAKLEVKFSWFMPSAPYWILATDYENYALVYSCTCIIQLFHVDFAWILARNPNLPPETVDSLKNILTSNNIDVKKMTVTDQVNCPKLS
Human IRBP, sequence (P10745 18-1247): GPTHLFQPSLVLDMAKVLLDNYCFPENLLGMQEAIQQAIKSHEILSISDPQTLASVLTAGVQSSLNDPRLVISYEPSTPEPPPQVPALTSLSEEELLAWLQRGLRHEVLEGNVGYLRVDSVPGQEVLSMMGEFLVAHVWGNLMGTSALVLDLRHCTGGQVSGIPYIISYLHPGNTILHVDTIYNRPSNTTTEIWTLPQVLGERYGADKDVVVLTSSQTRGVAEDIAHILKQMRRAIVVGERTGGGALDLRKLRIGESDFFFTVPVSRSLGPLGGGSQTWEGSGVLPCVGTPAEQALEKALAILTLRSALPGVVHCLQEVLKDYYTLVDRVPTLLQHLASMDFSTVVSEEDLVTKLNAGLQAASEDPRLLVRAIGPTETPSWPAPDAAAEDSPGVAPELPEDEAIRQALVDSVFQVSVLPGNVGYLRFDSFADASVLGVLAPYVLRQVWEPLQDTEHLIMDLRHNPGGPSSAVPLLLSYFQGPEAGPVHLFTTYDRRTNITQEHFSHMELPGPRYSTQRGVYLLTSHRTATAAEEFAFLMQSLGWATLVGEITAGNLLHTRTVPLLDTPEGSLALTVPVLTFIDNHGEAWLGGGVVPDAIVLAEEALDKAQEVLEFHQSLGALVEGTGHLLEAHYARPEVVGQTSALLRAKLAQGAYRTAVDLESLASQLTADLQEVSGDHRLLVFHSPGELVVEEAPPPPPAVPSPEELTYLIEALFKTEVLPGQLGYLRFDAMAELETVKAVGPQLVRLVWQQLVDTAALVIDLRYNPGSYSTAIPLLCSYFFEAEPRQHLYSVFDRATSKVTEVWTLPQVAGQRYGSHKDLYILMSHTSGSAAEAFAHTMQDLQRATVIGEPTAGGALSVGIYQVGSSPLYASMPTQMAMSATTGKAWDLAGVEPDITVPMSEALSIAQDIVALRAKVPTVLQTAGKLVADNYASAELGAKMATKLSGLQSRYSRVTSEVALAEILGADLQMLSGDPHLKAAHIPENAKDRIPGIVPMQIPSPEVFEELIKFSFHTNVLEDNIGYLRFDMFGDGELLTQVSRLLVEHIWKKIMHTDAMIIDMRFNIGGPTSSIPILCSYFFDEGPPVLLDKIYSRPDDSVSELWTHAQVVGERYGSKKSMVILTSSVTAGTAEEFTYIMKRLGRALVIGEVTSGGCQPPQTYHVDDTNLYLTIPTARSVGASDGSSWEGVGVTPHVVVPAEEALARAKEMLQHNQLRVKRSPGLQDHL
Apo-AI, sequence (P02647 25-267): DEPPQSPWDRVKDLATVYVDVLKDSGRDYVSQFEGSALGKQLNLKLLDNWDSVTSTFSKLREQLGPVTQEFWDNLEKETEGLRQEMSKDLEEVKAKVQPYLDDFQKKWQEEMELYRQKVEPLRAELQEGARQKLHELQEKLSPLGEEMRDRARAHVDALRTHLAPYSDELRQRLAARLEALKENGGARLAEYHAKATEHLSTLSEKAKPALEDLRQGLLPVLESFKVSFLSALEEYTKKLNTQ

What is called Kd is the equilibrium constant for the complex coming apart. High values mean lower affinity, low ones higher affinity. With `CC1=C(/C=C/C(C)=C/C=C/C(C)=C/C=C/C=C(C)/C=C/C=C(C)/C=C/C2=C(C)C(=O)[C@@H](O)CC2(C)C)C(C)(C)C[C@H](O)C1=O` [Astaxanthin], the Kd at GSTP1 was found to be 150 ± 20 nM; at Human IRBP, 1640 ± 60 nM.
In the case of `CC1=C[C@H](O)CC(C)(C)[C@H]1/C=C/C(C)=C/C=C/C(C)=C/C=C/C=C(C)/C=C/C=C(C)/C=C/C1=C(C)C[C@@H](O)CC1(C)C` [Lutein], the Kd at Apo-AI turned out to be 12100 nM; at Apo-M, 35000 ± 1000 nM; on Human IRBP, 1060 ± 200 nM; on Apo-D it was 84000 ± 1000 nM; at Apo-AII, 6100 ± 300 nM; at Apo-E, 21000 ± 1000 nM.
As for `CC1=C(/C=C/C(C)=C/C=C/C(C)=C/C=C/C=C(C)/C=C/C=C(C)/C=C/C2=C(C)C[C@@H](O)CC2(C)C)C(C)(C)C[C@H](O)C1` [Zeaxanthin], the Kd was determined as 53 ± 10 nM on GSTP1; 5620 nM at Apo-AI; 81000 ± 9000 nM on Apo-M; 1640 ± 500 nM at Human IRBP; 68200 nM on Apo-D; 1840 ± 90 nM on Apo-AII. Moreover, binding on Apo-E was characterised by a dissociation constant (Kd) of 9250 nM.
Turning to `CC1=C(/C=C/C(C)=C/C=C/C(C)=C/C=C/C=C(C)/C=C/C=C(C)/C=C/C2=C(C)C[C@H](O)CC2(C)C)C(C)(C)C[C@H](O)C1` [meso-Zeaxanthin], the Kd turned out to be 55 ± 30 nM on GSTP1; 7900 ± 200 nM on Apo-AI; 35400 ± 800 nM on Apo-M; 1850 ± 300 nM at Human IRBP; 45600 nM on Apo-D; 1600 ± 700 nM on Apo-AII. In addition, the affinity at Apo-E, expressed as Kd, was 6220 nM.
In the case of `CC1=C(/C=C/C(C)=C/C=C/C(C)=C/C=C/C=C(C)/C=C/C=C(C)/C=C/C2=C(C)CCCC2(C)C)C(C)(C)CCC1` [β-Carotene], the Kd was 330 ± 30 nM on Apo-AI; 50 nM on Apo-M; 920 ± 100 nM on Human IRBP; 10 nM on Apo-D; 400 ± 60 nM on Apo-E.
